# Measured values: ChEMBL document CHEMBL1629690, “Development of hexadecyloxypropyl tenofovir (CMX157) for treatment of infection caused by wild-type and nucleoside/nucleotide-resistant HIV” (Antimicrob Agents Chemother, 2010)
# Test system: Human immunodeficiency virus 1
# Assay: Antiviral activity against HIV1 isolate 194 harboring reverse transcriptase M41L/T215Y/M184V mutant gene by phenosense assay
# Type: functional, organism-based
# Conditions: Human immunodeficiency virus 1, isolate 194
# Outline: (§1)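 Recombinant-virus PhenoSense HIV assay run on a panel of 30 NRTI-resistant HIV-1 mutants and two wild-type viruses. Each virus is tested across increasing drug concentrations to give an inhibition curve and EC50. Fold change is the test recombinant EC50 divided by the EC50 of the drug-sensitive wild-type reference virus.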
row,Compound,EC50 [µM]
1,Nc1nc(=O)n([C@@H]2CS[C@H](CO)O2)cc1F [EMTRICITABINE],> 100

# Test system: Human immunodeficiency virus 1
# Assay: Antiviral activity against HIV1 isolate 070 harboring reverse transcriptase 65R/S68G mutant gene by phenosense assay
# Type: functional, organism-based
# Conditions: Human immunodeficiency virus 1, isolate 070
# Outline: as §1
row,Compound,EC50 [µM]
1,Nc1nc(=O)n([C@@H]2CS[C@H](CO)O2)cc1F [EMTRICITABINE],19

# Test system: Human immunodeficiency virus 1
# Assay: Antiviral activity against HIV1 isolate 206 harboring reverse transcriptase D67N/K70R mutant gene by phenosense assay
# Type: functional, organism-based
# Conditions: Human immunodeficiency virus 1, isolate 206
# Outline: (§2)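 PhenoSense HIV recombinant virus assay: patient-derived HIV-1 with major NRTI resistance mutations tested against increasing drug concentrations to give inhibition curves. EC50 is the concentration giving 50% inhibition. Fold change is the test recombinant EC50 divided by the EC50 of a drug-sensitive wild-type reference virus. Panel of 30 NRTI-resistant isolates plus two wild-type viruses.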
row,Compound,EC50 [µM]
1,Nc1nc(=O)n([C@@H]2CS[C@H](CO)O2)cc1F [EMTRICITABINE],3.3

# Test system: Human immunodeficiency virus 1
# Assay: Antiviral activity against HIV1 isolate 174 harboring reverse transcriptase M184V mutant gene obtained as site-directed mutant of NL4-3 by phenosense assay relative to wild type
# Type: functional
# Conditions: not given
# Outline: as §1
row,Compound,fold change (FC)
1,Nc1nc(=O)n([C@@H]2CS[C@H](CO)O2)cc1F [EMTRICITABINE],>88

# Test system: Human immunodeficiency virus 1
# Assay: Antiviral activity against HIV1 isolate 153 harboring reverse transcriptase L74V mutant gene by phenosense assay relative to wild type
# Type: functional
# Conditions: not given
# Outline: as §1
row,Compound,fold change (FC)
1,Nc1nc(=O)n([C@@H]2CS[C@H](CO)O2)cc1F [EMTRICITABINE],1.9

# Test system: Human immunodeficiency virus 1
# Assay: Antiviral activity against HIV1 isolate 215 harboring reverse transcriptase D67N/K70E mutant gene by phenosense assay relative to wild type
# Type: functional
# Conditions: not given
# Outline: as §2
row,Compound,fold change (FC)
1,Nc1nc(=O)n([C@@H]2CS[C@H](CO)O2)cc1F [EMTRICITABINE],3

# Test system: Human immunodeficiency virus 1
# Assay: Antiviral activity against HIV1 isolate 067 harboring reverse transcriptase A62V/D67G/T69SVG/V75I/T215I mutant gene by phenosense assay relative to wild type
# Type: functional
# Conditions: not given
# Outline: as §1
row,Compound,fold change (FC)
1,Nc1nc(=O)n([C@@H]2CS[C@H](CO)O2)cc1F [EMTRICITABINE],26

# Test system: Human immunodeficiency virus 1
# Assay: Antiviral activity against HIV1 isolate 192 harboring reverse transcriptase M41L/T215Y mutant gene by phenosense assay
# Type: functional, organism-based
# Conditions: Human immunodeficiency virus 1, isolate 192
# Outline: as §1
row,Compound,EC50 [µM]
1,Nc1nc(=O)n([C@@H]2CS[C@H](CO)O2)cc1F [EMTRICITABINE],3.1

# Test system: Human immunodeficiency virus 1
# Assay: Antiviral activity against HIV1 isolate 200 harboring reverse transcriptase M41L/L210W/T215Y mutant gene by phenosense assay relative to wild type
# Type: functional
# Conditions: not given
# Outline: as §1
row,Compound,fold change (FC)
1,Nc1nc(=O)n([C@@H]2CS[C@H](CO)O2)cc1F [EMTRICITABINE],3.7

# Test system: Human immunodeficiency virus 1
# Assay: Antiviral activity against HIV1 isolate 160 harboring reverse transcriptase S68G/V75(I/T)/F77L/Y115F/F116Y /Q151M mutant gene by phenosense assay relative to wild type
# Type: functional
# Conditions: not given
# Outline: as §1
row,Compound,fold change (FC)
1,Nc1nc(=O)n([C@@H]2CS[C@H](CO)O2)cc1F [EMTRICITABINE],30

# Test system: Human immunodeficiency virus 1
# Assay: Antiviral activity against HIV1 isolate 061 harboring reverse transcriptase M41L/D67N/K70R/M184V/L210W/T215Y/K219E mutant gene by phenosense assay
# Type: functional, organism-based
# Conditions: Human immunodeficiency virus 1, isolate 061
# Outline: as §1
row,Compound,EC50 [µM]
1,Nc1nc(=O)n([C@@H]2CS[C@H](CO)O2)cc1F [EMTRICITABINE],> 100

# Test system: Human immunodeficiency virus 1
# Assay: Antiviral activity against HIV1 isolate 160 harboring reverse transcriptase S68G/V75(I/T)/F77L/Y115F/F116Y /Q151M mutant gene by phenosense assay
# Type: functional, organism-based
# Conditions: Human immunodeficiency virus 1, isolate 160
# Outline: as §1
row,Compound,EC50 [µM]
1,Nc1nc(=O)n([C@@H]2CS[C@H](CO)O2)cc1F [EMTRICITABINE],35

# Test system: Human immunodeficiency virus 1
# Assay: Antiviral activity against HIV1 isolate 166 harboring reverse transcriptase L74V mutant gene obtained as site-directed mutant of NL4-3 by phenosense assay
# Type: functional, organism-based
# Conditions: Human immunodeficiency virus 1, isolate 166
# Outline: as §1
row,Compound,EC50 [µM]
1,Nc1nc(=O)n([C@@H]2CS[C@H](CO)O2)cc1F [EMTRICITABINE],1.7

# Test system: Human immunodeficiency virus 1
# Assay: Antiviral activity against HIV1 isolate 157 harboring reverse transcriptase L74V/M184V mutant gene by phenosense assay relative to wild type
# Type: functional
# Conditions: not given
# Outline: as §1
row,Compound,fold change (FC)
1,Nc1nc(=O)n([C@@H]2CS[C@H](CO)O2)cc1F [EMTRICITABINE],>88

# Test system: Human immunodeficiency virus 1
# Assay: Antiviral activity against HIV1 isolate 060 harboring reverse transcriptase M41L/D67N/K70R/L210W/T215Y/K219E mutant gene by phenosense assay relative to wild type
# Type: functional
# Conditions: not given
# Outline: as §1
row,Compound,fold change (FC)
1,Nc1nc(=O)n([C@@H]2CS[C@H](CO)O2)cc1F [EMTRICITABINE],6.9

# Test system: Human immunodeficiency virus 1
# Assay: Antiviral activity against HIV1 isolate 220 harboring reverse transcriptase K70E/M184V mutant gene by phenosense assay
# Type: functional, organism-based
# Conditions: Human immunodeficiency virus 1, isolate 220
# Outline: as §2
row,Compound,EC50 [µM]
1,Nc1nc(=O)n([C@@H]2CS[C@H](CO)O2)cc1F [EMTRICITABINE],> 100

# Test system: Human immunodeficiency virus 1
# Assay: Antiviral activity against HIV1 isolate 188 harboring reverse transcriptase T215Y/M184V mutant gene by phenosense assay relative to wild type
# Type: functional
# Conditions: not given
# Outline: as §1
row,Compound,fold change (FC)
1,Nc1nc(=O)n([C@@H]2CS[C@H](CO)O2)cc1F [EMTRICITABINE],>88

# Test system: Human immunodeficiency virus 1
# Assay: Antiviral activity against HIV1 isolate 174 harboring reverse transcriptase M184V mutant gene obtained as site-directed mutant of NL4-3 by phenosense assay
# Type: functional, organism-based
# Conditions: Human immunodeficiency virus 1, isolate 174
# Outline: as §1
row,Compound,EC50 [µM]
1,Nc1nc(=O)n([C@@H]2CS[C@H](CO)O2)cc1F [EMTRICITABINE],> 100

# Test system: Human immunodeficiency virus 1
# Assay: Antiviral activity against HIV1 isolate 185 harboring reverse transcriptase T215Y mutant gene by phenosense assay
# Type: functional, organism-based
# Conditions: Human immunodeficiency virus 1, isolate 185
# Outline: as §1
row,Compound,EC50 [µM]
1,Nc1nc(=O)n([C@@H]2CS[C@H](CO)O2)cc1F [EMTRICITABINE],2.6

# Test system: Human immunodeficiency virus 1
# Assay: Antiviral activity against HIV1 isolate 066 harboring reverse transcriptase 184V mutant gene by phenosense assay
# Type: functional, organism-based
# Conditions: Human immunodeficiency virus 1, isolate 066
# Outline: as §1
row,Compound,EC50 [µM]
1,Nc1nc(=O)n([C@@H]2CS[C@H](CO)O2)cc1F [EMTRICITABINE],> 100

# Test system: Human immunodeficiency virus 1
# Assay: Antiviral activity against HIV1 isolate 058 harboring reverse transcriptase M41L/D67N/K70R/L210W/T215F/K219Q mutant gene by phenosense assay relative to wild type
# Type: functional
# Conditions: not given
# Outline: as §1
row,Compound,fold change (FC)
1,Nc1nc(=O)n([C@@H]2CS[C@H](CO)O2)cc1F [EMTRICITABINE],5

# Test system: Human immunodeficiency virus 1
# Assay: Antiviral activity against HIV1 isolate 204 harboring reverse transcriptase M41L/L210W/T215Y/M184V mutant gene by phenosense assay
# Type: functional, organism-based
# Conditions: Human immunodeficiency virus 1, isolate 204
# Outline: as §2
row,Compound,EC50 [µM]
1,Nc1nc(=O)n([C@@H]2CS[C@H](CO)O2)cc1F [EMTRICITABINE],> 100

# Test system: Human immunodeficiency virus 1
# Assay: Antiviral activity against HIV1 isolate 058 harboring reverse transcriptase M41L/D67N/K70R/L210W/T215F/K219Q mutant gene by phenosense assay
# Type: functional, organism-based
# Conditions: Human immunodeficiency virus 1, isolate 058
# Outline: as §1
row,Compound,EC50 [µM]
1,Nc1nc(=O)n([C@@H]2CS[C@H](CO)O2)cc1F [EMTRICITABINE],5.7

# Test system: Human immunodeficiency virus 1
# Assay: Antiviral activity against HIV1 isolate 061 harboring reverse transcriptase M41L/D67N/K70R/M184V/L210W/T215Y/K219E mutant gene by phenosense assay relative to wild type
# Type: functional
# Conditions: not given
# Outline: as §1
row,Compound,fold change (FC)
1,Nc1nc(=O)n([C@@H]2CS[C@H](CO)O2)cc1F [EMTRICITABINE],>63

# Test system: Human immunodeficiency virus 1
# Assay: Antiviral activity against HIV1 isolate 185 harboring reverse transcriptase T215Y mutant gene by phenosense assay relative to wild type
# Type: functional
# Conditions: not given
# Outline: as §1
row,Compound,fold change (FC)
1,Nc1nc(=O)n([C@@H]2CS[C@H](CO)O2)cc1F [EMTRICITABINE],2.3

# Test system: Human immunodeficiency virus 1
# Assay: Antiviral activity against HIV1 isolate 166 harboring reverse transcriptase L74V mutant gene obtained as site-directed mutant of NL4-3 by phenosense assay relative to wild type
# Type: functional
# Conditions: not given
# Outline: as §1
row,Compound,fold change (FC)
1,Nc1nc(=O)n([C@@H]2CS[C@H](CO)O2)cc1F [EMTRICITABINE],1.5

# Test system: Human immunodeficiency virus 1
# Assay: Antiviral activity against HIV1 isolate 056 expressing wild type reverse transcriptase gene by phenosense assay
# Type: functional, organism-based
# Conditions: Human immunodeficiency virus 1, isolate 056
# Outline: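 In the PhenoSense recombinant virus assay, virus was tested against increasing drug concentrations. EC50 came from the inhibition curve and was compared with a drug-sensitive reference virus.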
row,Compound,EC50 [µM]
1,Nc1nc(=O)n([C@@H]2CS[C@H](CO)O2)cc1F [EMTRICITABINE],0.89
